From PubChem BioAssay AID504383 (The Scripps Research Institute Molecular Screening Center, 2011)
The whole screen tested about 2,500 compounds, of which about 1,200 (48%) were called active.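 How the source made its calls: active means mean activation above the low control average plus 3 SD, as set in the primary screen (cut at about 12% in these data); inactive means the rest.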 The set was probably picked from earlier hits. Some of the results follow.

These compounds were tested against Troponin I, cardiac muscle (Homo sapiens) + Troponin T, cardiac muscle (Homo sapiens) + Troponin C, slow skeletal and cardiac muscles (Homo sapiens) (UniProt P19429+P45379+P63316) (assay: cardiac RTF calcium sensitivity activators, confirmation, biochemical, IANBD-TnC fluorescence, triplicate (AID 504383;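 further: 0% = DMSO at 0.472 mM calcium and 100% = DMSO at 2.9 mM calcium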)). Conditions: IANBD-labeled cardiac RTF, Ca2+ sensitivity fluorescence, at 7.2 µM, active compounds read high, tested at EC20 calcium, 0.472 mM.
Procedure, shortened: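 Assay system: labelled regulated thin filaments / Timing: 15 min at 25 °C / Detection: fluorescence intensity of labelled filaments / Measure: fluorescence gain scaled between EC20 and EC100 calcium controls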
For `COC(=O)C1=C(c2ccc(F)cc2OCc2ccccc2)C[C@@H]2CC[C@H]1N2C(=O)NCc1ccc(OC)c(OC)c1`, the activation was 154% (active).
In the case of `CN1/C(=C\C=C2C(=O)NC(=S)NC2=O)C(C)(C)c2ccccc21`, the activation is reported as 10.4% (inactive).
For `Cc1ccc(N2C(=O)NC(=O)/C(=C\c3ccoc3)C2=O)cc1`, the activation was 4.43% (inactive).
With `COCCOC(=O)c1c(N)n(Cc2ccco2)c2nc3ccccc3nc12` the activation was 8.08% (inactive).
`CCCCN1C(=O)NC(=O)C2(Cc3ccccc3N3CCOCC32)C1=O` (configuration not stated) was tested, and the activation was 4.27% (inactive).
`CN1C(=O)C(=Cc2sc(=O)n(-c3ccccc3)c2N2CCCCC2)C(=O)N(C)C1=O` was tested, and the activation was 3.11% (inactive).
In the case of `Cc1cc(C)c(Cn2c(C(=O)O)c(C=O)c3ccccc32)c(C)c1`, the activation is reported as 10.3% (inactive).
For `O=C1NC(=O)C(=Cc2ccc(N3CCOCC3)o2)C(=O)N1`, the activation was 2.33% (inactive).
For `COc1ccc(N2C(=O)/C(=C/c3ccc(N(C)C)o3)C(=O)NC2=S)cc1`, the activation was 338% (active).
`COCCNC(=O)c1c(N)n(Cc2ccco2)c2nc3ccccc3nc12` was tested, and the activation was 16.3% (active).
`O=c1[nH]c(=S)n(-c2ccc(Br)cc2)c(O)c1C=Nc1ccc(N2CCOCC2)cc1` was tested, and the activation was 6.9% (inactive).
For `COC(=O)C1=C(c2cccc(OC)c2OC)C[C@@H]2CC[C@H]1N2C(=O)NCc1ccco1`, the activation was 13.3% (active).
With `COc1ccccc1N1C(=O)NC(=O)/C(=C/c2ccc3c4c(cccc24)CC3)C1=O` the activation was 2.54% (inactive).
With `CCCCn1c(O)c(/C=C/C=Nc2ccccc2)c(=O)[nH]c1=O` the activation was 10% (inactive).
`OC12CCCCC1C(c1ccccc1)NCC2` (configuration not stated) was tested, and the activation was 7.25% (inactive).
In the case of `COc1cc(/C=C2/C(=O)NC(=O)N(c3ccc(C)cc3)C2=O)cc(OC)c1OC`, the activation is reported as 6.29% (inactive).
With `Cc1ccc(-n2c(O)c(/C=C/C=Nc3ccccc3)c(=O)[nH]c2=O)cc1` the activation was 26.4% (active).
In the case of `COc1cccc2c1C(=O)c1c(O)c3c(c(O)c1C2=O)CC(O)(C(C)=NO)CC3OC1CC(N)C(O)C(C)O1` (configuration not stated), the activation is reported as 4.26% (inactive).
In the case of `CCN(CC)c1ccc(C=C2C(=O)N(C)C(=S)N(C)C2=O)o1`, the activation is reported as 8.61% (inactive).
`CCCc1cc(=O)oc2cc(OCC(=O)N3CCC(C(=O)O)(c4ccccc4)CC3)ccc12` was tested, and the activation was 10.7% (inactive).
`C=CCn1c(O)c(C=NC2CCN(Cc3ccccc3)CC2)c(=O)[nH]c1=O` was tested, and the activation was 6.93% (inactive).
With `Cc1cc(Cl)ccc1C(=O)C1CCCN(C2CCSCC2)C1` (configuration not stated) the activation was 2.78% (inactive).
For `Cn1cc(C=C(C#N)C#N)c2ccccc21`, the activation was 69.5% (active).
With `O=C1NC(=O)C(=Cc2cn(CCOc3ccc4c(c3)OCO4)c3ccccc23)C(=O)N1` the activation was 12.6% (active).
`O=Cc1c(C(=O)O)n(Cc2ccc(Cl)cc2)c2ccccc12` was tested, and the activation was 7.27% (inactive).
For `FC(F)(F)c1ccc2c(c1)nnn2C1CCN(Cc2nnnn2Cc2ccccc2)CC1`, the activation was 4.26% (inactive).
In the case of `O=c1[nH]c(=O)n(-c2ccccc2)c(O)c1/C=C/C=Nc1ccccc1`, the activation is reported as 8.9% (inactive).
With `Cc1cccc(-n2c(O)c(/C=C/C=Nc3ccccc3)c(=O)[nH]c2=O)c1` the activation was 414% (active).
For `Cc1ccc(/C=C2/Sc3ccc(C(=O)N4CCC5(CC4)OCCO5)cc3NC2=O)cc1`, the activation was 106% (active).
For `C/C(=N\N1CCCCC1c1cccnc1)c1c(O)n(C2CCCCC2)c(=S)[nH]c1=O` (configuration not stated), the activation was 68.2% (active).
In the case of `CCN(CC)CCCOC(=O)C(OC(C)C)(c1ccccc1)c1ccccc1`, the activation is reported as 57.9% (active).
In the case of `O=c1[nH]c(O)c(C=Nc2ccccc2Oc2ccccc2)c(=O)[nH]1`, the activation is reported as 10.2% (inactive).
For `CCCCC(=O)N/N=C/c1c(O)n(CC)c(=S)n(CC)c1=O`, the activation was 4.35% (inactive).
With `COc1ccc2c3c([nH]c2c1)C(C)=NCC3` the activation was 9.9% (inactive).
With `CCCCCCC(=O)N/N=C/c1c(O)n(CCc2ccccc2)c(=O)[nH]c1=O` the activation was -0.94% (inactive).
In the case of `CCC(CO)NC(=O)C1C=C2c3cccc4[nH]cc(c34)CC2N(C)C1` (configuration not stated), the activation is reported as 9.84% (inactive).
In the case of `CCN(CC)c1ccc(/C=C2\C(=O)NC(=S)N(C)C2=O)o1`, the activation is reported as 25.4% (active).
`CC1=NCCc2c1[nH]c1cc(O)ccc21` was tested, and the activation was 5.4% (inactive).
For `Cc1cc(N(CCCl)CCCl)ccc1C=Cc1ccncn1`, the activation was 17.4% (active).
For `CCCCn1c(O)c(C(=O)/C=C/c2c[nH]c3ccccc23)c(=O)[nH]c1=O`, the activation was 14.8% (active).
With `NC(=O)c1c(NC(=O)c2ccc(S(=O)(=O)N(CCCl)CCCl)cc2)sc2c1CCCCC2` the activation was 14.1% (active).
For `Cc1cccc(N2C(=O)NC(=O)/C(=C\c3ccc4c(c3)CCCN4Cc3ccccc3)C2=O)c1`, the activation was 4.9% (inactive).
In the case of `Cn1c(O)c(/C=C/C=Nc2ccccc2)c(=O)n(C)c1=O`, the activation is reported as 9.76% (inactive).
`CCN1C(=O)C(=Cc2ccc(N3CCOCC3)o2)C(=O)N(CC)C1=S` was tested, and the activation was 7.34% (inactive).
For `Cc1cc(N2CCCC2)ccc1C=C(C#N)C#N`, the activation was 95.7% (active).
`CN1CCc2cc3c(c4c2C1Cc1ccccc1-4)OCO3` (configuration not stated) was tested, and the activation was 13.5% (active).
In the case of `Cc1ccccc1N1C(=O)NC(=O)/C(=C/c2ccc(N3CCOCC3)o2)C1=O`, the activation is reported as 42.7% (active).
With `COc1ccc(N2C(=O)NC(=O)/C(=C\c3cn(C)c4ccccc34)C2=O)cc1` the activation was 3.56% (inactive).
In the case of `CN1C(=O)/C(=C/c2ccc(N3CCCCCC3)o2)C(=O)NC1=S`, the activation is reported as 39% (active).
With `O=C1NC(=O)N(c2ccc3c(c2)OCO3)C(=O)/C1=C/c1ccc(N2CCCC2)o1` the activation was 3.64% (inactive).
In the case of `C=CCN1C(=O)/C(=C\c2ccc(N3CCOCC3)o2)C(=O)NC1=S`, the activation is reported as 4% (inactive).
With `CN1C(=O)/C(=C\c2ccc(N3CCCCC3)o2)C(=O)NC1=S` the activation was 8.33% (inactive).
For `O=C(CN1CCN(c2ccccc2F)CC1)Nc1cccnc1Cl`, the activation was 27.1% (active).
With `CCN(CC)c1ccc(N=Cc2c(O)n(Cc3ccco3)c(=O)[nH]c2=O)cc1` the activation was 5.39% (inactive).
`CCc1ccccc1N1C(=O)/C(=C/c2ccc(N3CCN(C)CC3)o2)C(=O)NC1=S` was tested, and the activation was 1030% (active).
`CCN(CC)c1ccc(/C=C2\C(=O)NC(=S)N(c3ccc(OC)cc3OC)C2=O)o1` was tested, and the activation was 8.36% (inactive).
With `CN1C[C@H](CO)C=C2c3cccc4[nH]cc(c34)C[C@H]21` the activation was -3.89% (inactive).
In the case of `CC1=C[C@@H]2c3cccc4[nH]cc(c34)C[C@H]2N(C)C1`, the activation is reported as 50% (active).
For `Nc1c(C(=O)NCC2CCCO2)c2nc3ccccc3nc2n1Cc1ccco1` (configuration not stated), the activation was 1930% (active).
`O=c1[nH]c(=S)n(-c2ccccc2Cl)c(O)c1C=NCCN1CCNCC1` was tested, and the activation was 1670% (active).
With `C=CCN1C(=O)/C(=C/c2ccc(N3CCOCC3)o2)C(=O)NC1=S` the activation was 29.1% (active).
In the case of `O=C1NC(=O)N(c2cccc(Cl)c2)C(=O)/C1=C\c1ccc(Sc2nc3ccccc3[nH]2)o1`, the activation is reported as 11.5% (inactive).
For `CCn1c(O)c(C=Nc2ccc(N3CCOCC3)cc2)c(=O)n(CC)c1=S`, the activation was 88.4% (active).
For `O=C1NC(=O)N(Cc2ccccc2)C(=O)/C1=C\N1CCCc2ccccc21`, the activation was 3.9% (inactive).
In the case of `N#CC(C#N)=Cc1ccc(C=C(C#N)C#N)cc1`, the activation is reported as 1.09% (inactive).
In the case of `Cc1ccccc1N1C(=O)NC(=O)/C(=C\c2cc(Br)c(N3CCOCC3)o2)C1=O`, the activation is reported as 11% (inactive).
In the case of `Cn1c(O)c(/C=C/C=Nc2ccccc2)c(=O)n(C)c1=S`, the activation is reported as 21.7% (active).
In the case of `CN1C(=O)C(=Cc2ccc(N3CCCCCC3)o2)C(=O)N(C)C1=S`, the activation is reported as 94.7% (active).
For `CN1Cc2c(c(C#N)c(N)n(C)c2=S)CC1(C)C`, the activation was 4.38% (inactive).
For `COc1ccc(CN2C(=O)NC(=O)/C(=C/c3ccoc3)C2=O)cc1`, the activation was 10.9% (inactive).
`COc1ccc(OC)c(-n2c(O)c(C=NCCN3CCNCC3)c(=O)[nH]c2=S)c1` was tested, and the activation was 27.9% (active).
With `COC(=O)C1=C(c2cccc(OC)c2OC)C[C@@H]2CC[C@H]1N2C(=O)NCCCOC(C)C` the activation was 5.72% (inactive).
`O=c1[nH]c(=O)n(C2CCCCC2)c(O)c1/C=C/C=Nc1ccccc1` was tested, and the activation was 12.3% (active).
With `Cc1cccc(N2C(=O)/C(=C/c3ccc(N4CCN(C)CC4)o3)C(=O)NC2=S)c1C` the activation was 16.4% (active).
With `CNS(=O)(=O)c1ccc(N=Cc2c(O)n(-c3ccccc3)c(=O)[nH]c2=O)cc1` the activation was 37.6% (active).
`COc1ccc(CC(=O)N2CCN(C)CC2)cc1OC` was tested, and the activation was 13.3% (active).
With `N#CC(C#N)=Cc1ccc(-c2ccccc2F)o1` the activation was 45.7% (active).
With `O=C1NC(=O)N(c2ccc3c(c2)OCO3)C(=O)/C1=C\c1ccc(N2CCCCC2)o1` the activation was -1.01% (inactive).
With `O=c1[nH]c(O)c(/C=C2\C=Nc3ccc(OCc4ccccc4)cc32)c(=O)[nH]1` the activation was 8.62% (inactive).
For `CCOc1ccc(N2C(=O)NC(=O)/C(=C\c3ccc(N4CCCCC4)o3)C2=O)cc1`, the activation was 154% (active).
For `O=c1[nH]c(=O)n(Cc2ccc(F)cc2)c(O)c1/C=N/Nc1ccccc1`, the activation was 107% (active).
`CCN(CC)c1ccc(/C=C/[N+](=O)[O-])cc1` was tested, and the activation was 19.8% (active).
`CCN(CC)c1ccc(/C=N/c2sc3c(c2C#N)C2CCN3CC2)c(O)c1` was tested, and the activation was 7.45% (inactive).
With `CN1C(=O)C(=Cc2ccc(N3CCOCC3)o2)C(=O)N(C)C1=O` the activation was 50.2% (active).
In the case of `COc1ccc(-n2c(O)c(/C=C/C=Nc3ccccc3)c(=O)[nH]c2=O)cc1`, the activation is reported as 5.05% (inactive).
With `CN1CCN(c2ccc(/C=C3\C(=O)NC(=S)N(c4cccc(Br)c4)C3=O)o2)CC1` the activation was 4.38% (inactive).
In the case of `CCCc1cc(=O)oc2cc(OCC(=O)N3C[C@H]4C[C@@H](C3)c3cccc(=O)n3C4)ccc12`, the activation is reported as 113% (active).
For `Nc1ccc2ccc3cccc[n+]3c2c1`, the activation was 11.7% (active).
In the case of `Cc1ccc(-n2c(O)c(C=NCC3CCCO3)c(=O)[nH]c2=O)c(C)c1` (configuration not stated), the activation is reported as 7.57% (inactive).
`CN1C(=O)C(=Cc2ccc(N3CCOCC3)o2)C(=O)N(C)C1=S` was tested, and the activation was 10.3% (inactive).
`CCOCCCNC(=O)C1c2cc(OC)c(OC)cc2C(=O)N2CCCCC12` (configuration not stated) was tested, and the activation was 2.74% (inactive).
`Cc1cc(C=C(C#N)C#N)ccc1N1CCCC1` was tested, and the activation was 13% (active).
